≈ marks a conversion by molar mass, not a printed value. Calls of active or inactive are those of the source. No cut-off for these calls is given here.
Tests used:
Plasmodium falciparum = assay: Antiplasmodial activity against Plasmodium falciparum 3D7 by SYBR green-I fluorescence dye based fluorescence assay; type: functional, organism-based
Procedure, shortened: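 P. falciparum 3D7 grown in human red cells (1.25% or 5% suspension) in RPMI 1640 with 0.5% Albumax II, 12 mM bicarbonate, 0.2 mM hypoxanthine, pH 7.3, gentamicin, 37 °C, 1% O2/3% CO2. Ten-point dose-response, 1-in-3 dilutions; SYBR Green I DNA fluorescence (ex 485/em 528 nm); mefloquine control; percent inhibition vs high/no-inhibition controls; four-parameter fit; IC50 from ≥3 independent experiments.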

[1] = Half life in human liver microsomes at 1 uM in presence of NADPH-regenerating system; type: ADME, Microsome
[2] = Kinetic solubility in pH 6.5 phosphate buffer after 30 mins by nephelometry; type: physicochemical; conditions: read-out: Kinetic_solubility
Procedure, shortened: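 DMSO stock spiked into pH 6.5 phosphate buffer at 7 concentrations, final DMSO 1%; after 30 min precipitation read by nephelometry to give a solubility range.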

[3] = biological target: Voltage-gated inwardly rectifying potassium channel KCNH2 (Homo sapiens, UniProt Q12809); assay: Inhibition of human ERG
Chain of Voltage-gated inwardly rectifying potassium channel KCNH2 (Q12809 whole entry): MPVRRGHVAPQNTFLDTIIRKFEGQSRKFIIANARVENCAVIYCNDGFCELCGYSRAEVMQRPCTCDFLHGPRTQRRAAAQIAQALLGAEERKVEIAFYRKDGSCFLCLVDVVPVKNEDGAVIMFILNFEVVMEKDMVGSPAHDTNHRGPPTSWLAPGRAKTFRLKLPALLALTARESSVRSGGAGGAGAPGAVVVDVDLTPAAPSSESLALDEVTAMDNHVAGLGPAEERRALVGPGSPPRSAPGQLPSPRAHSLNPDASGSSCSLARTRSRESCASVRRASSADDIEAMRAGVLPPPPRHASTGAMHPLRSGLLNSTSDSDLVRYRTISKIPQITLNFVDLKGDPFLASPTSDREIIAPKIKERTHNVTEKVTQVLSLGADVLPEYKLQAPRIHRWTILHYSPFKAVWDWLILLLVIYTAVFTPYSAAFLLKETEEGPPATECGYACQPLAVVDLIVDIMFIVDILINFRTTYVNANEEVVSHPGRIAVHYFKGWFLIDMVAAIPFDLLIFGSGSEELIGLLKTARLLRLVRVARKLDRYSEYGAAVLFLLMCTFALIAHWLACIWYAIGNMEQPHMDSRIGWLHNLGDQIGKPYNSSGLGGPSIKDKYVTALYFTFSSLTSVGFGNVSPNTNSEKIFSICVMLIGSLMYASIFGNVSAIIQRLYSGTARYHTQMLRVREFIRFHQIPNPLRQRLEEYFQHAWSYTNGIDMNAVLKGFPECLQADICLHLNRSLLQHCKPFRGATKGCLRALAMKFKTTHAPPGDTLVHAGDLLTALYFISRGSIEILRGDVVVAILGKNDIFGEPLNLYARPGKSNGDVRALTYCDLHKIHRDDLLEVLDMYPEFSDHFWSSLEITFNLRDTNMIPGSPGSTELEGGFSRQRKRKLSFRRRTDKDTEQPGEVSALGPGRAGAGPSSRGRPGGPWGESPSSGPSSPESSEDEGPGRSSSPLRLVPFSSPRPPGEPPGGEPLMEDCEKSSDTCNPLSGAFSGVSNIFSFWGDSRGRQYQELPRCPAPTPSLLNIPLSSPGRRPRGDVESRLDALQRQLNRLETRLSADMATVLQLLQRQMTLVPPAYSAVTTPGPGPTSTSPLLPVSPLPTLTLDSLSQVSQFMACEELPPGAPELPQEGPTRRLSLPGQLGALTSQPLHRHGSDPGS

[4] = Half life in mouse liver microsomes at 1 uM in presence of NADPH-regenerating system; type: ADME, Microsome
[5] = Distribution coefficient, logD of compound at pH 7.4 by HPLC analysis; type: physicochemical; conditions: octanol/water
Procedure, shortened: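 LogD at pH 7.4 estimated by gradient HPLC, correlating retention (mean of 2 injections) against standards of known partition coefficient.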

Compound | Activity (Plasmodium falciparum) | further results
CC(C)(C)OC(=O)N1CCN(CCOc2cncc3nnc(-c4ccc(OC(F)F)cc4)n23)CC1 | inactive | –
c1ccc(CCOc2cncc3nnc(C4CCNC4)n23)cc1 (stereo unspecified) | inactive | –
CC(C)(C)OC(=O)N1CCC(c2nnc3cncc(OCCc4ccccc4)n23)C1 (stereo unspecified) | inactive | –
FC(F)Oc1ccc(-c2nnc3cncc(OCCN4CCNCC4)n23)cc1 | inactive | –
CC(C)(C)OC(=O)N1CCC(c2nnc3cncc(OCCc4ccccc4)n23)CC1 | inactive | –
FC(F)Oc1ccc(-c2nnc3cncc(OCCN4CCCCC4)n23)cc1 | inactive | –
FC(F)Oc1ccc(-c2nnc3cncc(OCCC45C6C7C8C6C4C8C75)n23)cc1 (stereo unspecified) | Active | half-life at 1 µM [1]: 9 min; solubility kinetic at 0.5 h [2]: < 1.6 µg/mL; IC50 [3]: 4.26 µM; half-life at 1 µM [4]: 3 min; logD [5]: 4.3
FC(F)Oc1ccc(-c2nnc3cncc(OCC45CC(C(F)F)(C4)C5)n23)cc1 | Active | half-life at 1 µM [1]: 190 min; solubility kinetic at 0.5 h [2]: 6.3 µg/mL (≈ 15.4 µM); half-life at 1 µM [4]: 66 min; logD [5]: 3.6
FC(F)Oc1ccc(-c2nnc3cncc(OCCN4CCCC4)n23)cc1 | inactive | –
FC(F)Oc1ccc(-c2nnc3cncc(OCCc4ccccc4)n23)cc1 | – | half-life at 1 µM [1]: 26 min; solubility kinetic at 0.5 h [2]: 6.3 µg/mL (≈ 16.5 µM); IC50 [3]: 7.41 µM; half-life at 1 µM [4]: 7 min; logD [5]: 3.7
FC(F)Oc1ccc(-c2nnc3cncc(OCCN4CC5(COC5)C4)n23)cc1 | inactive | –
FC(F)Oc1ccc(-c2nnc3cncc(OCCC4COC4)n23)cc1 | inactive | –
c1ccc(CCOc2cncc3nnc(C4CCOC4)n23)cc1 (stereo unspecified) | inactive | –
FC(F)Oc1ccc(-c2nnc3cncc(Oc4ccccc4)n23)cc1 | inactive | –
FC(F)Oc1ccc(-c2nnc3cncc(OC[C@H]4C[C@@H]5C[C@@H]4[C@@H]4O[C@H]54)n23)cc1 | inactive | –
c1ccc(CCOc2cncc3nnc(C4CCOCC4)n23)cc1 | inactive | –
c1ccc(CCOc2cncc3nnc(C4CCNCC4)n23)cc1 | inactive | –
FC(F)Oc1ccc(-c2nnc3cncc(OC[C@H]4C[C@@H]5C[C@@H]4[C@H]4O[C@@H]54)n23)cc1 | inactive | –

Source: ChEMBL document CHEMBL4699450, “Nonclassical Phenyl Bioisosteres as Effective Replacements in a Series of Novel Open-Source Antimalarials” (J Med Chem, 2020)
